Source: ChEMBL document CHEMBL4196059, “Design, synthesis, and biological evaluation of stable β6.3-Helices: Discovery of non-hemolytic antibacterial peptides” (Eur J Med Chem, 2018)
≈ marks a conversion by molar mass, not a printed value. Residues, ends and D or L forms follow the SMILES beside them.

Columns and labels:
[1] = system: Escherichia coli; experiment: Growth inhibition of Escherichia coli ATCC 25922 at 32 ug/ml after 18 hrs; assay type: functional; settings: ATCC 25922, 18 h, read-out: GI
Outline: (§1)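 Mid-log cultures were prepared as above and seeded at 5×10^5 CFU/mL with compound at a final 32 μg/mL, then held static at 37 °C for 18 h. Growth was read as OD600. Percent inhibition was calculated against media-only and bacteria-only controls on the same plate.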

[2] = Hemolytic activity against human RBC at 0.39 uM after 1 hr by Drabkin's assay relative to control; assay type: ADME, cell-based, Erythrocyte; settings: human red blood cells (erythrocytes), read-out: Activity
[3] = system: Acinetobacter baumannii; experiment: Antibacterial activity against Acinetobacter baumannii ATCC 19606 after 18 hrs by non-binding surface 96-well plate-based method; assay type: functional; settings: ATCC 19606 = CIP 70.34 = JCM 6841, 18 h
Outline: (§2)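 Strains grown in cation-adjusted Mueller Hinton broth at 37 °C for 12 h, diluted 40-fold and regrown 1.5–3 h to mid-log. Inoculum was 5×10^5 CFU/mL in 12-point dose response, in non-binding surface or polystyrene plates, in duplicate. Plates stood at 37 °C for 18 h. MIC was read by OD600.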

[4] = Hemolytic activity against human RBC at 25 uM after 1 hr by Drabkin's assay relative to control; assay type: ADME, cell-based, Erythrocyte; settings: human red blood cells (erythrocytes), read-out: Activity
[5] = system: Staphylococcus aureus; experiment: Growth inhibition of methicillin-resistant Staphylococcus aureus ATCC 43300 at 32 ug/ml after 18 hrs; assay type: functional; settings: ATCC 43300, 18 h, read-out: GI
Outline: (§3)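 Mid-log cultures in cation-adjusted Mueller Hinton broth were added at 5×10^5 CFU/mL to wells at a final compound concentration of 32 μg/mL. Plates stood at 37 °C for 18 h. Growth was read by OD600, and % inhibition was computed against media-only and untreated-bacteria controls.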

[6] = system: Klebsiella pneumoniae; experiment: Growth inhibition of multidrug-resistant Klebsiella pneumoniae ATCC 700603 at 32 ug/ml after 18 hrs; assay type: functional; settings: ATCC 700603, 18 h, read-out: GI; outline: as §3
[7] = system: Klebsiella pneumoniae; experiment: Antibacterial activity against multidrug-resistant Klebsiella pneumoniae ATCC 700603 after 18 hrs by polystyrene 96-well plate-based method; assay type: functional; settings: ATCC 700603, 18 h; outline: as §2
[8] = system: Escherichia coli; experiment: Antibacterial activity against Escherichia coli ATCC 25922 after 18 hrs by polystyrene 96-well plate-based method; assay type: functional; settings: ATCC 25922, 18 h; outline: as §2
[9] = Hemolytic activity against human RBC at 0.78 uM after 1 hr by Drabkin's assay relative to control; assay type: ADME, cell-based, Erythrocyte; settings: human red blood cells (erythrocytes), read-out: Activity
[10] = system: Erythrocyte; experiment: Hemolytic activity against human RBC after 1 hr by Drabkin's assay; assay type: ADME, cell-based
[11] = system: Acinetobacter baumannii; experiment: Antibacterial activity against Acinetobacter baumannii ATCC 19606 after 18 hrs by polystyrene 96-well plate-based method; assay type: functional; settings: ATCC 19606 = CIP 70.34 = JCM 6841, 18 h
Outline: (§4)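 Cultured in cation-adjusted Mueller Hinton broth at 37 °C for 12 h, diluted 40-fold and grown 1.5–3 h to mid-log. Seeded at 5×10^5 CFU/mL over a 12-point dose response in non-binding surface and polystyrene 96-well plates, duplicates (n=2). Incubated static at 37 °C for 18 h. MIC read from OD600 light scattering; colistin and vancomycin as standards.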

[12] = system: Cryptococcus neoformans; experiment: Growth inhibition of Cryptococcus neoformans H99 ATCC 208821 at 32 ug/ml after 24 hrs by resazurin dye-based microspectrophotometric assay; assay type: functional; settings: var. grubii H99 ATCC 208821, 24 h, read-out: GI
Outline: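 Yeasts were grown 3 days on YPD agar at 30 °C, suspended from five colonies and diluted in YNB broth to a final 2.5×10^3 CFU/mL. Compound at a final 32 μg/mL; incubated 24 h at 35 °C without shaking. C. albicans was read at OD530. C. neoformans was read as OD600–570 after resazurin (0.001% final) and a further 2 h at 35 °C. Fluconazole was the standard.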

[13] = system: Klebsiella pneumoniae; experiment: Antibacterial activity against multidrug-resistant Klebsiella pneumoniae ATCC 700603 after 18 hrs by non-binding surface 96-well plate-based method; assay type: functional; settings: ATCC 700603, 18 h; outline: as §2
[14] = system: Pseudomonas aeruginosa; experiment: Growth inhibition of Pseudomonas aeruginosa ATCC 27853 at 32 ug/ml after 18 hrs; assay type: functional; settings: ATCC 27853, 18 h, read-out: GI; outline: as §1
[15] = system: Acinetobacter baumannii; experiment: Growth inhibition of Acinetobacter baumannii ATCC 19606 at 32 ug/ml after 18 hrs; assay type: functional; settings: ATCC 19606 = CIP 70.34 = JCM 6841, 18 h, read-out: GI; outline: as §1
[16] = system: Candida albicans; experiment: Growth inhibition of Candida albicans ATCC 90028 at 32 ug/ml after 24 hrs by OD530 light-scattering microspectrophotometric method; settings: ATCC 90028, 24 h, read-out: GI
[17] = system: Staphylococcus aureus; experiment: Antibacterial activity against methicillin-resistant Staphylococcus aureus ATCC 43300 after 18 hrs by polystyrene 96-well plate-based method; assay type: functional; settings: ATCC 43300, 18 h; outline: as §2
[18] = Hemolytic activity against human RBC at 50 uM after 1 hr by Drabkin's assay relative to control; assay type: ADME, cell-based, Erythrocyte; settings: human red blood cells (erythrocytes), read-out: Activity
[19] = Hemolytic activity against human RBC; assay type: ADME, cell-based, Erythrocyte; settings: human red blood cells (erythrocytes)
[20] = system: Staphylococcus aureus; experiment: Antibacterial activity against methicillin-resistant Staphylococcus aureus ATCC 43300 after 18 hrs by non-binding surface 96-well plate-based method; assay type: functional; settings: ATCC 43300, 18 h; outline: as §2
[21] = Hemolytic activity against human RBC at 1.56 uM after 1 hr by Drabkin's assay relative to control; assay type: ADME, cell-based, Erythrocyte; settings: human red blood cells (erythrocytes), read-out: Activity
[22] = Hemolytic activity against human RBC at 12.5 uM after 1 hr by Drabkin's assay relative to control; assay type: ADME, cell-based, Erythrocyte; settings: human red blood cells (erythrocytes), read-out: Activity
[23] = system: Escherichia coli; experiment: Antibacterial activity against Escherichia coli ATCC 25922 after 18 hrs by non-binding surface 96-well plate-based method; assay type: functional; settings: ATCC 25922, 18 h; outline: as §4
[24] = Hemolytic activity against human RBC at 6.25 uM after 1 hr by Drabkin's assay relative to control; assay type: ADME, cell-based, Erythrocyte; settings: human red blood cells (erythrocytes), read-out: Activity
[25] = Hemolytic activity against human RBC at 3.125 uM after 1 hr by Drabkin's assay relative to control; assay type: ADME, cell-based, Erythrocyte; settings: human red blood cells (erythrocytes), read-out: Activity
[26] = system: Lipid bilayer; experiment: Induction of pore formation in POPC vesicles at 20 uM after 3 hrs by carboxyfluorescein dye leakage assay; settings: in the assay text read “after 3 mins” for “after 3 hrs”
Outline: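 POPC or DOPC liposomes were hydrated in 10 mM HEPES, 100 mM KCl, pH 7.4, containing 50 mM carboxyfluorescein. Size was checked by dynamic light scattering, and vesicles were used at 2.2×10^10 per mL. Peptide at 20 μM was equilibrated with vesicles for 3 min, and dye leakage was measured.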

In the case of `CC(C)C[C@@H](NC(=O)[C@H](C)NC(=O)CNC(=O)[C@@H](NC=O)C(C)C)C(=O)N[C@@H](C)C(=O)N[C@@H](C(=O)N[C@H](C(=O)N[C@@H](C(=O)N[C@@H](Cc1c[nH]c2ccccc12)C(=O)N[C@H](CC(C)C)C(=O)N[C@@H](Cc1c[nH]c2ccccc12)C(=O)N[C@H](CC(C)C)C(=O)N[C@@H](Cc1c[nH]c2ccccc12)C(=O)N[C@H](CC(C)C)C(=O)N[C@@H](Cc1c[nH]c2ccccc12)C(=O)NCCO)C(C)C)C(C)C)C(C)C` (HELM PEPTIDE1{[O=C[*:2]].V.G.A.[dL].A.[dV].V.[dV].W.[dL].W.[dL].W.[dL].W.[OCCN[*:1]]}$$$$V2.0), the inhibition of growth at 32 µg/mL [1] is reported as 11.1%, the hemolysis at 1 h, 0.39 µM [2] is reported as 5.43% and the MIC [3] is reported as > 50 µg/mL. The hemolysis at 1 h, 25 µM [4] was 52.8%, the inhibition of growth at 32 µg/mL [5] was 24.9% and the inhibition of growth at 32 µg/mL [6] was 11.2%. The MIC [7] was > 50 µg/mL, the MIC [8] was > 50 µg/mL and the hemolysis at 1 h, 0.78 µM [9] was 59.4%. The Activity [10] was “Dose-dependent effect”, the MIC [11] was > 50 µg/mL and the inhibition of growth at 32 µg/mL [12] was -0.81%. For the same compound, the MIC [13] was > 50 µg/mL, the inhibition of growth at 32 µg/mL [14] was -6.36% and the inhibition of growth at 32 µg/mL [15] was 6.51%. The inhibition of growth at 32 µg/mL [16] was 8.67%, the MIC [17] was 25 to 50 µg/mL (≈ 13.3 to 26.6 µM) and the hemolysis at 1 h, 50 µM [18] was 48.5%. For the same compound, the HC50 [19] was 5 µM, the MIC [20] was > 50 µg/mL and the hemolysis at 1 h, 1.56 µM [21] was 74.8%. The hemolysis at 1 h, 12.5 µM [22] was 66.1%, the MIC [23] was > 50 µg/mL and the hemolysis at 1 h, 6.25 µM [24] was 87.2%. The hemolysis at 1 h, 3.125 µM [25] was 84.7% and the Activity [26] was 100%.
